PMC6061379 (Clinical Drug Investigation, 2018)
pIC50: −log10 of the molar value. Several values for one entry are separate records, joined by “and”; a condition that tells them apart may be missing. Equal entries are not always repeated. Where two headings read alike, the source gives them in different places.

Key:
[1] = Urinary pharmacokinetics after single oral verinurad 15 mg; assay type: in vivo, human; conditions: for fe0–72 fraction of drug excreted in urine unchanged from time zero to 72 h, GM (95% CI): verinurad 15 mg single oral dose; for CLR0–72, GLSMR (90% CI) versus normal renal function group / Decrease in renal clearance (CLR0-72) versus normal renal function: verinurad 15 mg
Summary of the method: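 Single 15 mg dose given to males grouped by Cockcroft-Gault creatinine clearance. Total-catch urine collected at 6–12 h intervals to 72 h post-dose. Parent and metabolites quantified by validated LC-MS/MS, with the acyl-glucuronide hydrolysed by 2 M KOH and measured as total aglycone. Renal clearance and fraction excreted unchanged over 0–72 h. Ln-transformed parameters compared with the normal group by fixed-effects model; geometric mean ratios with 90% CI.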

[2] = test system: sUA; conditions: doses as low as; cited from earlier work
[3] = Safety assessments; assay type: in vivo, human; conditions: for Number of adverse events / Subjects with adverse events, n (%): treatment-emergent; for Number of adverse events / Subjects with adverse events, n (%) / Number of adverse events of mild severity / Number of adverse events of moderate severity / Severe/life-threatening adverse events / Subjects with adverse events of mild severity, n (%) / Subjects with adverse events of moderate severity, n (%): verinurad 15 mg
Summary of the method: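 Males with normal or impaired renal function were housed in the study centre from Day −2 until final procedures after a single 15 mg dose. Assessments covered adverse events (MedDRA v17.0), clinical laboratory tests, vital signs, ECGs and physical examinations. Clinically relevant laboratory abnormalities were graded for severity by the investigator using Rheumatology Common Toxicity Criteria v2.0.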

[4] = humans, cited from earlier work
[5] = Plasma protein binding; assay type: in vitro ADME; conditions: human
[6] = test system: serum urate (sUA); assay: Serum urate; assay type: in vivo, human; conditions: verinurad 15 mg; all groups
Summary of the method: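 Single 15 mg dose. Serial serum sampled on Day −1 (baseline) and Day 1 at preset times up to 72 h post-dose. Urate measured enzymatically. Percent change from baseline time-matched to Day −1, with maximal and mean changes derived per renal-function group.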

[7] = test system: URAT1; conditions: read-out: half-maximal inhibitory constant in inhibiting URAT1; cited from earlier work
[8] = assay type: in vivo, human; conditions: for AUC0–∞, GLSMR (90% CI) versus normal renal function group / Cmax, GLSMR (90% CI) versus normal renal function group: plasma; for AUC0–∞, GLSMR (90% CI) versus normal renal function group / Cmax, GLSMR (90% CI) versus normal renal function group / CL/F, GLSMR (90% CI) versus normal renal function group / Increase in AUC0–∞ compared to subjects with normal renal function / Increase in Cmax compared to subjects with normal renal function: verinurad 15 mg; for CL/F total body clearance, GM (95% CI): verinurad 15 mg single oral dose, fasted
Summary of the method: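 Males aged 18–85 y with sUA 4.5–10 mg/dl, grouped by Cockcroft-Gault eCrCl (normal ≥90, mild 60–<90, moderate 30–<60, severe 15–<30 ml/min). Normal group matched for age and BMI. Single 15 mg dose. Serial blood sampled up to 72 h post-dose; plasma acidified. Parent and metabolites measured by validated LC-MS/MS. Non-compartmental parameters, ln-transformed, fixed-effects model, geometric mean ratios with 90% CI versus normal.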

[9] = test system: urinary uric acid; assay: Urinary uric acid pharmacodynamics after verinurad 15 mg; assay type: in vivo, human; conditions: for AeUR,0–24 h amount of urinary uric acid recovered in urine, mean (SD) / FEUA,0–24 h fractional excretion of uric acid, mean (SD) / ReUR,0–24 h rate of urinary uric acid excretion, mean (SD): following verinurad 15 mg
Summary of the method: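 Total-catch urine collected at 6–12 h intervals to 72 h after a single 15 mg dose, with a Day −1 baseline. Urate and creatinine in serum and urine measured by enzymatic method.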

[10] = moderate renal impairment (N = 7)
[11] = severe renal impairment (N = 7)
[12] = moderate renal impairment (N = 8)
[13] = verinurad 15 mg single dose, all groups

- fe0–72 fraction of drug excreted in urine unchanged from time zero to 72 h, GM (95% CI) [1, 10]: 1.05 (0.561–1.96) %
- fe0–72 fraction of drug excreted in urine unchanged from time zero to 72 h, GM (95% CI) ([1]; normal renal function (N = 8)): 0.814 (0.508–1.31) %
- fe0–72 fraction of drug excreted in urine unchanged from time zero to 72 h, GM (95% CI) [1, 11]: 0.362 (0.202–0.647) %
- CLR0–72, GLSMR (90% CI) versus normal renal function group ([1]; mild renal impairment): 95.4% (60.6–150)
- Decrease in renal clearance (CLR0-72) versus normal renal function ([1]; mild renal impairment): 5% and 4.6%
- CLR0–72, GLSMR (90% CI) versus normal renal function group ([1]; moderate renal impairment): 58.3% (30.2–113)
- Decrease in renal clearance (CLR0-72) versus normal renal function ([1]; moderate renal impairment): 42%
- CLR0–72, GLSMR (90% CI) versus normal renal function group ([1]; severe renal impairment): 21.2% (13.6–32.8)
- Decrease in renal clearance (CLR0-72) versus normal renal function ([1]; severe renal impairment): 79%
- fraction unbound [5]: 0.013 to 0.024
- AUC0–∞, GLSMR (90% CI) versus normal renal function group ([8]; mild renal impairment): 124% (88.8–173)
- Cmax, GLSMR (90% CI) versus normal renal function group ([8]; mild renal impairment): 153% (115–203)
- AUC0–∞, GLSMR (90% CI) versus normal renal function group ([8]; moderate renal impairment): 248% (168–366)
- Cmax, GLSMR (90% CI) versus normal renal function group ([8]; moderate renal impairment): 173% (131–230)
- AUC0–∞, GLSMR (90% CI) versus normal renal function group ([8]; severe renal impairment): 230% (146–363)
- Cmax, GLSMR (90% CI) versus normal renal function group ([8]; severe renal impairment): 228% (155–336)
- CL/F total body clearance, GM (95% CI) ([8]; mild renal impairment (N = 8)): 74.8 (53.7–104) L/h
- CL/F total body clearance, GM (95% CI) [8, 10]: 37.3 (23.7–58.9) L/h
- CL/F total body clearance, GM (95% CI) ([8]; normal renal function (N = 8)): 92.6 (68.7–125) L/h
- CL/F total body clearance, GM (95% CI) [8, 11]: 40.3 (22.6–71.7) L/h
- CL/F, GLSMR (90% CI) versus normal renal function group ([8]; mild renal impairment): 80.8% (57.9–113)
- Increase in AUC0–∞ compared to subjects with normal renal function ([8]; mild renal impairment): 24%
- Increase in Cmax compared to subjects with normal renal function ([8]; mild renal impairment): 53%
- CL/F, GLSMR (90% CI) versus normal renal function group ([8]; moderate renal impairment): 40.3% (27.3–59.5)
- Increase in AUC0–∞ compared to subjects with normal renal function ([8]; moderate renal impairment): 148%
- Increase in Cmax compared to subjects with normal renal function ([8]; moderate renal impairment): 73%
- CL/F, GLSMR (90% CI) versus normal renal function group ([8]; severe renal impairment): 43.5% (27.5–68.7)
- Increase in AUC0–∞ compared to subjects with normal renal function ([8]; severe renal impairment): 130%
- Increase in Cmax compared to subjects with normal renal function ([8]; severe renal impairment): 128%
SMILES: CC(C)(Sc1ccncc1-c1ccc(C#N)c2ccccc12)C(=O)O [Verinurad]
- Lowest dose providing sUA lowering in humans [2]: 2.5 mg
- Subjects with TEAE possibly related to verinurad ([3]; control group, oropharyngeal pain and rhinorrhea): One subject
- Number of adverse events ([3]; mild renal impairment (N = 8)): 3
- Subjects with adverse events, n (%) ([3]; mild renal impairment (N = 8)): 3 (37.5%)
- Number of adverse events [3, 12]: 2
- Subjects with adverse events, n (%) [3, 12]: 1 (12.5%)
- Number of adverse events ([3]; normal renal function (N = 8)): 5
- Subjects with adverse events, n (%) ([3]; normal renal function (N = 8)): 1 (12.5%)
- Number of adverse events [3, 11]: 2
- Subjects with adverse events, n (%) [3, 11]: 2 (28.6%)
- Adverse event-related withdrawals [3, 13]: no AE-related withdrawals
- Changes in laboratory values or vital signs [3, 13]: No clinically meaningful changes
- Serious adverse events [3, 13]: no serious AEs
- Tolerability [3, 13]: well tolerated
- Number of adverse events of mild severity ([3]; mild renal impairment (N = 8)): 2
- Number of adverse events of moderate severity ([3]; mild renal impairment (N = 8)): 1
- Severe/life-threatening adverse events ([3]; mild renal impairment (N = 8)): 0
- Subjects with adverse events of mild severity, n (%) ([3]; mild renal impairment (N = 8)): 2 (25.0%)
- Subjects with adverse events of moderate severity, n (%) ([3]; mild renal impairment (N = 8)): 1 (12.5%)
- Number of adverse events of mild severity [3, 12]: 1
- Number of adverse events of moderate severity [3, 12]: 1
- Severe/life-threatening adverse events [3, 12]: 0
- Subjects with adverse events of mild severity, n (%) [3, 12]: 1 (12.5%)
- Subjects with adverse events of moderate severity, n (%) [3, 12]: 1 (12.5%)
- Number of adverse events of mild severity ([3]; normal renal function (N = 8)): 4
- Number of adverse events of moderate severity ([3]; normal renal function (N = 8)): 1
- Severe/life-threatening adverse events ([3]; normal renal function (N = 8)): 0
- Subjects with adverse events of mild severity, n (%) ([3]; normal renal function (N = 8)): 1 (12.5%)
- Subjects with adverse events of moderate severity, n (%) ([3]; normal renal function (N = 8)): 1 (12.5%)
- Number of adverse events of mild severity [3, 11]: 1
- Number of adverse events of moderate severity [3, 11]: 1
- Severe/life-threatening adverse events [3, 11]: 0
- Subjects with adverse events of mild severity, n (%) [3, 11]: 1 (14.3%)
- Subjects with adverse events of moderate severity, n (%) [3, 11]: 1 (14.3%)
- Parent drug excreted unchanged in urine ([4]; ref 21): about 2%
- Parent drug excreted unchanged in urine ([4]; ref 26): about 2%
- Time post-dose at which maximal percent change in sUA occurred [6]: approximately 12 h
- pIC50 [7]: 7.44
- AeUR,0–24 h amount of urinary uric acid recovered in urine, mean (SD) ([9]; mild renal impairment (N = 8)): 880 (225) mg
- FEUA,0–24 h fractional excretion of uric acid, mean (SD) ([9]; mild renal impairment (N = 8)): 16.2 (5.68) %
- ReUR,0–24 h rate of urinary uric acid excretion, mean (SD) ([9]; mild renal impairment (N = 8)): 36.6 (9.39) mg/h
- AeUR,0–24 h amount of urinary uric acid recovered in urine, mean (SD) [9, 10]: 707 (334) mg
- FEUA,0–24 h fractional excretion of uric acid, mean (SD) [9, 10]: 13.0 (7.48) %
- ReUR,0–24 h rate of urinary uric acid excretion, mean (SD) [9, 10]: 29.3 (13.8) mg/h
- AeUR,0–24 h amount of urinary uric acid recovered in urine, mean (SD) ([9]; normal renal function (N = 8)): 969 (299) mg
- FEUA,0–24 h fractional excretion of uric acid, mean (SD) ([9]; normal renal function (N = 8)): 13.8 (6.24) %
- ReUR,0–24 h rate of urinary uric acid excretion, mean (SD) ([9]; normal renal function (N = 8)): 40.1 (12.1) mg/h
- AeUR,0–24 h amount of urinary uric acid recovered in urine, mean (SD) [9, 11]: 393 (144) mg
- FEUA,0–24 h fractional excretion of uric acid, mean (SD) [9, 11]: 12.7 (6.43) %
- ReUR,0–24 h rate of urinary uric acid excretion, mean (SD) [9, 11]: 16.3 (6.02) mg/h
- Time post-dose by which ReUR returned to baseline ([9]; verinurad 15 mg): ≤ 12 h
